Source: ChEMBL document CHEMBL3769357, “Phosphoramidate protides of five flavones and their antiproliferative activity against HepG2 and L-O2 cell lines” (Eur J Med Chem, 2016)

Legend:
[1] = test system: BGC-823; experiment: Induction of apoptosis in human BGC823 cells at 80 uM after 24 hrs by annexin V-FITC/propidium iodide staining-based flow cytometry (reference value: 1.5%); format: functional
[2] = Cytotoxicity against human LO2 cells after 48 hrs by MTT assay; format: cell-based; details: L02, 48 h
Procedure, shortened: (§1)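 After 48 h, MTT (5 mg/mL in PBS) added, 4 h at 37 °C, DMSO added, absorbance read at 570 nm. IC50 is the 50% growth-inhibition concentration, mean of three independent experiments.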

[3] = test system: HepG2; experiment: Antiproliferative activity against human HepG2 cells after 48 hrs by MTT assay; format: functional, cell-based; details: HepG2, 48 h; procedure, shortened: as §1
[4] = test system: LN-229; experiment: Induction of cell cycle arrest in human LNT229 cells assessed as accumulation at G2/M phase at 100 uM after 24 hrs by propidium iodide staining-based flow cytometry (reference value: 34%); format: functional
[5] = test system: HepG2; experiment: Induction of apoptosis in human HepG2 cells assessed as early apoptotic cells at IC50 after 4 hrs by annexin V-FITC/propidium iodide staining-based flow cytometry (reference value: 0.41%); format: functional
[6] = test system: HepG2; experiment: Induction of apoptosis in human HepG2 cells assessed as late apoptotic cells at IC50 after 24 hrs by annexin V-FITC/propidium iodide staining-based flow cytometry (reference value: 1.77%); format: functional
[7] = test system: HepG2; experiment: Induction of apoptosis in human HepG2 cells assessed as viable cells at IC50 after 24 hrs by annexin V-FITC/propidium iodide staining-based flow cytometry (reference value: 90.5%); format: functional
[8] = test system: HepG2; experiment: Induction of apoptosis in human HepG2 cells assessed as nectrotic cells at IC50 after 4 hrs by annexin V-FITC/propidium iodide staining-based flow cytometry (reference value: 0.46%); format: functional
[9] = test system: HepG2; experiment: Induction of cell cycle arrest in human HepG2 cells assessed as accumulation at G0/G1 phase at IC50 after 24 hrs by propidium iodide staining-based flow cytometry (reference value: 67.5%); format: functional
[10] = test system: HepG2; experiment: Induction of apoptosis in human HepG2 cells assessed as nectrotic cells at IC50 after 24 hrs by annexin V-FITC/propidium iodide staining-based flow cytometry (reference value: 6.70%); format: functional
[11] = test system: HepG2; experiment: Induction of cell cycle arrest in human HepG2 cells assessed as accumulation at S phase at IC50 after 24 hrs by propidium iodide staining-based flow cytometry (reference value: 16.1%); format: functional
[12] = test system: HepG2; experiment: Induction of cell cycle arrest in human HepG2 cells assessed as accumulation at G2/M phase at IC50 after 24 hrs by propidium iodide staining-based flow cytometry (reference value: 16.4%); format: functional
[13] = test system: HepG2; experiment: Induction of apoptosis in human HepG2 cells assessed as late apoptotic cells at IC50 after 4 hrs by annexin V-FITC/propidium iodide staining-based flow cytometry (reference value: 0.53%); format: functional
[14] = test system: HepG2; experiment: Selectivity index, ratio of IC50 for human LO2 cells to human HepG2 cells
[15] = test system: HepG2; experiment: Induction of apoptosis in human HepG2 cells assessed as early apoptotic cells at IC50 after 24 hrs by annexin V-FITC/propidium iodide staining-based flow cytometry (reference value: 0.41%)
[16] = test system: HepG2; experiment: Induction of apoptosis in human HepG2 cells assessed as viable cells at IC50 after 4 hrs by annexin V-FITC/propidium iodide staining-based flow cytometry (reference value: 98.6%); format: functional
[17] = test system: T-24; experiment: Induction of cell cycle arrest in human T24 cells assessed as accumulation at G2/M phase at 160 uM after 24 hrs by propidium iodide staining-based flow cytometry (reference value: 14.45%); format: functional

Row | Structure (SMILES) | Activity [1] [%] | IC50 [2] [µM] | IC50 [3] [µM] | Activity [4] [%] | Activity [5] [%] | Activity [6] [%] | Activity [7] [%] | Activity [8] [%] | Activity [9] [%] | Activity [10] [%] | Activity [11] [%] | Activity [12] [%] | Activity [13] [%] | Ratio IC50 [14] | Activity [15] [%] | Activity [16] [%] | Activity [17] [%]
1 | O=c1c(-c2ccc(O)cc2)coc2cc(O)ccc12 [DAIDZEIN] | 32.5 | > 100 | > 100 | – | – | – | – | – | – | – | – | – | – | – | – | – | –
2 | O=c1c(-c2ccc(O)cc2)coc2cc(O)cc(O)c12 [GENISTEIN] | – | > 100 | > 100 | 58 | – | – | – | – | – | – | – | – | – | – | – | – | –
3 | COC(=O)[C@H](C)NP(=O)(Oc1ccccc1)Oc1cc(OC(C)=O)c2c(=O)cc(-c3ccc(OC(C)=O)cc3)oc2c1 (some centres undefined) | – | 22.2 | 9 | – | 0.45 | 3.4 | 85.42 | 3.58 | 11 | 9.88 | 16.4 | 72.6 | 6.95 | 2.467 | 1.31 | 89.02 | –
4 | O=c1cc(-c2ccc(O)cc2)oc2cc(O)cc(O)c12 [APIGENIN] | – | > 100 | 70.2 | – | – | – | – | – | – | – | – | – | – | >1.425 | – | – | 37.94
